Experimental data from ChEMBL document CHEMBL1139470, “Benzophenone-based farnesyltransferase inhibitors with high activity against Trypanosoma cruzi” (J Med Chem, 2005).

Assays:
Trypanosoma cruzi = assay: Inhibition of Trypanosoma cruzi Tulahuen in BALB/c mouse blood; format: functional
Procedure, shortened: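 Trypomastigote lysis assay: mouse blood (from infected BALB/c, cardiac puncture) holding 5 × 10^4 bloodstream trypomastigotes per well, compound added from 10 mM DMSO stock diluted in BHI; DMSO controls (final 1/1000). 24 h at 4 °C, then microscopic counting at 400×. Triplicates, experiments repeated 3–4 times; lysis relative to control; LC50 = minimal concentration lysing 50%.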

[1] = Inhibition of Saccharomyces cerevisiae FTase
[2] = Cytotoxicity against HeLa cells after 72 hrs; format: cell-based; conditions: human
Procedure, shortened: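 HeLa cells grown in RPMI 1640 with 10% heat-inactivated FBS and gentamicin, then harvested in log phase by trypsinization. About 10 000 cells/well were preincubated 48 h before compound addition (10 mM DMSO stock diluted 1:200 in medium). Cells were exposed 72 h at 37 °C, 5% CO2, fixed with glutaraldehyde and stained with methylene blue. Stain was eluted with HCl and OD read at 660 nm to give CC50.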

Vero [3] = assay: Cytotoxicity against Vero cells at 100 uM; format: cell-based; conditions: chlorocebus sabaeus
Procedure, shortened: (§1)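 Vero cells cultured in RPMI 1640 with 5% heat-inactivated FBS. 10^4 cells/well were incubated with compound at 37 °C, 5% CO2, in triplicate per concentration. DMSO was the diluent at a final 1/1000, and DMSO-only wells served as control. Toxicity was judged by cell morphology and confluent growth.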

Mus musculus [4] = assay: Survival of BALB/c mouse infected with Trypanosoma cruzi trypomastigotes at 7 mg/kg/day relative to control; format: functional
Procedure, shortened: (§2)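 Male BALB/c mice, 60 days old, infected intraperitoneally with 500 bloodstream trypomastigotes (groups of five; untreated infected controls, six). Oral dosing (25 µL) from 30 min post-infection, five times weekly, 39 doses total (21 at 3.2 mg/kg/day). Control mice got physiological solution. Parasitemia checked by tail-blood microscopy twice weekly. Survival recorded to day 115 pi.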

Vero [5] = assay: Effect on Vero cell morphology at 100 uM; format: functional, cell-based; conditions: Chlorocebus sabaeus; procedure, shortened: as §1
Mus musculus [6] = assay: Survival of BALB/c mouse infected with Trypanosoma cruzi trypomastigotes at 3.2 mg/kg/day relative to control; format: functional; procedure, shortened: as §2
Mus musculus [7] = assay: Survival of BALB/c mouse infected with Trypanosoma cruzi trypomastigotes at 6.4 mg/kg/day relative to control; format: functional; procedure, shortened: as §2

Row | SMILES | LC50 (Trypanosoma cruzi) | IC50 [1] | CC50 at 72 h [2] | further results
1 | O=C(/C=C/c1ccc(-c2ccc([N+](=O)[O-])cc2)o1)Nc1ccc(NC(=O)C(c2ccccc2)N2CCOCC2)c(C(=O)c2ccccc2)c1 (configuration not stated) | 50000 nM | 660 nM | > 76000 nM | 
2 | CN1CCN(C(C(=O)Nc2ccc(NC(=O)/C=C/c3ccc(-c4ccc([N+](=O)[O-])cc4)o3)cc2C(=O)c2ccccc2)c2ccccc2)CC1 (configuration not stated) | 10000 nM | 10 nM | 37000 nM | 
3 | O=C(/C=C/c1ccc(-c2ccc([N+](=O)[O-])cc2)o1)Nc1ccc(NC(=O)C(c2ccccc2)N2CCN(Cc3ccccc3)CC2)c(C(=O)c2ccccc2)c1 (configuration not stated) | 50000 nM | 660 nM |  | 
4 | CCN1CCN(C(C(=O)Nc2ccc(NC(=O)/C=C/c3ccc(-c4ccc([N+](=O)[O-])cc4)o3)cc2C(=O)c2ccccc2)c2ccccc2)CC1 (configuration not stated) | > 50000 nM | > 10000 nM |  | 
5 | CC[C@H](C)[C@H](N)C(=O)Nc1ccc(NC(=O)/C=C/c2ccc(-c3ccc([N+](=O)[O-])cc3)o2)cc1C(=O)c1ccccc1 | 100 nM | 150 nM | > 83000 nM | 
6 | CN1CCN(C(C(=O)Nc2ccc(NC(=O)/C=C/c3ccc(-c4ccc([N+](=O)[O-])cc4)o3)cc2C(=O)c2ccccc2)c2ccc(Cl)cc2)CC1 (configuration not stated) | 10000 nM | 125 nM | 38600 nM | 
7 | CSCC[C@H](N)C(=O)Nc1ccc(NC(=O)/C=C/c2ccc(-c3ccc([N+](=O)[O-])cc3)o2)cc1C(=O)c1ccccc1 | > 10000 nM | 1770 nM | > 81000 nM | 
8 | O=C(/C=C/c1ccc(-c2ccc([N+](=O)[O-])cc2)o1)Nc1ccc(NC(=O)C(c2ccccc2)N2CCN(c3ccccc3)CC2)c(C(=O)c2ccccc2)c1 (configuration not stated) | > 50000 nM | 300 nM |  | 
9 | O=C(/C=C/c1ccc(-c2ccc([N+](=O)[O-])cc2)o1)Nc1ccc(NC(=O)Cc2ccc(C(F)(F)F)cc2)c(C(=O)c2ccccc2)c1 | 50000 nM | 26 nM | > 57000 nM | 
10 | CCCN1CCN(C(C(=O)Nc2ccc(NC(=O)/C=C/c3ccc(-c4ccc([N+](=O)[O-])cc4)o3)cc2C(=O)c2ccccc2)c2ccccc2)CC1 (configuration not stated) | 10 nM | 125 nM | 68000 nM | Activity (Vero [3]): Non-toxic; survival at 7 mg/kg/day (Mus musculus [4]): 60%; Activity (Vero [5]): Non-toxic
11 | N[C@H](C(=O)Nc1ccc(NC(=O)/C=C/c2ccc(-c3ccc([N+](=O)[O-])cc3)o2)cc1C(=O)c1ccccc1)c1ccccc1 | > 50000 nM | 46 nM | > 80000 nM | 
12 | O=C1CCN(C(C(=O)Nc2ccc(NC(=O)/C=C/c3ccc(-c4ccc([N+](=O)[O-])cc4)o3)cc2C(=O)c2ccccc2)c2ccccc2)CC1 (configuration not stated) | 1000 nM |  |  | 
13 | CC(C)C[C@H](N)C(=O)Nc1ccc(NC(=O)/C=C/c2ccc(-c3ccc([N+](=O)[O-])cc3)o2)cc1C(=O)c1ccccc1 | 1000 nM | 360 nM | > 83000 nM | 
14 | CC(C)(C)OC(=O)NC(C(=O)Nc1ccc(NC(=O)/C=C/c2ccc(-c3ccc([N+](=O)[O-])cc3)o2)cc1C(=O)c1ccccc1)c1ccc(C(F)(F)F)cc1 (configuration not stated) | 50000 nM | 8 nM |  | 
15 | Cc1ccc(CC(=O)Nc2ccc(NC(=O)/C=C/c3ccc(-c4ccc([N+](=O)[O-])cc4)o3)cc2C(=O)c2ccccc2)cc1 | > 100000 nM | 35 nM | > 85000 nM | 
16 | O=C(/C=C/c1ccc(-c2ccc([N+](=O)[O-])cc2)o1)Nc1ccc(NC(=O)C(c2ccccc2)N2CCN(C3CCCCC3)CC2)c(C(=O)c2ccccc2)c1 (configuration not stated) | 1000 nM | 340 nM | 42000 nM | 
17 | N[C@@H](Cc1ccc(Cl)cc1)C(=O)Nc1ccc(NC(=O)/C=C/c2ccc(-c3ccc([N+](=O)[O-])cc3)o2)cc1C(=O)c1ccccc1 | 1000 nM | 60 nM | > 74500 nM | 

Row | SMILES | LC50 (Trypanosoma cruzi) | IC50 [1] | CC50 at 72 h [2] | further results
18 | O=C(/C=C/c1ccc(-c2ccc([N+](=O)[O-])cc2)o1)Nc1ccc(NC(=O)C(c2ccccc2)N2CCCCC2)c(C(=O)c2ccccc2)c1 (configuration not stated) | 50000 nM | 455 nM |  | 
19 | N[C@@H](C(=O)Nc1ccc(NC(=O)/C=C/c2ccc(-c3ccc([N+](=O)[O-])cc3)o2)cc1C(=O)c1ccccc1)c1ccccc1 | > 50000 nM | 8 nM | > 80000 nM | 
20 | CC(C)NC(=O)CN1CCN(C(C(=O)Nc2ccc(NC(=O)/C=C/c3ccc(-c4ccc([N+](=O)[O-])cc4)o3)cc2C(=O)c2ccccc2)c2ccccc2)CC1 (configuration not stated) | > 50000 nM | 340 nM |  | 
21 | N[C@H](Cc1ccc(Cl)cc1)C(=O)Nc1ccc(NC(=O)/C=C/c2ccc(-c3ccc([N+](=O)[O-])cc3)o2)cc1C(=O)c1ccccc1 | > 10000 nM | 70 nM | > 74500 nM | 
22 | CCc1ccc(-c2ccc(/C=C/C(=O)Nc3ccc(NC(=O)Cc4ccc(C)cc4)c(C(=O)c4ccccc4)c3)o2)cc1 | 50000 nM | 90 nM |  | 
23 | CSCC[C@@H](N)C(=O)Nc1ccc(NC(=O)/C=C/c2ccc(-c3ccc([N+](=O)[O-])cc3)o2)cc1C(=O)c1ccccc1 | > 10000 nM | 500 nM | > 81000 nM | 
24 | N[C@@H](Cc1ccccc1)C(=O)Nc1ccc(NC(=O)/C=C/c2ccc(-c3ccc([N+](=O)[O-])cc3)o2)cc1C(=O)c1ccccc1 | > 10000 nM | 3 nM | > 79000 nM | 
25 | NC(C(=O)Nc1ccc(NC(=O)/C=C/c2ccc(-c3ccc([N+](=O)[O-])cc3)o2)cc1C(=O)c1ccccc1)c1ccc(F)cc1 (configuration not stated) | 50000 nM | 25 nM | > 78000 nM | 
26 | NC(C(=O)Nc1ccc(NC(=O)/C=C/c2ccc(-c3ccc([N+](=O)[O-])cc3)o2)cc1C(=O)c1ccccc1)c1ccc(C(F)(F)F)cc1 (configuration not stated) | 10000 nM | 17 nM |  | 
27 | NC(Cc1ccc(C(F)(F)F)cc1)C(=O)Nc1ccc(NC(=O)/C=C/c2ccc(-c3ccc([N+](=O)[O-])cc3)o2)cc1C(=O)c1ccccc1 (configuration not stated) | 50000 nM | 95 nM |  | 
28 | CC(C)C[C@@H](N)C(=O)Nc1ccc(NC(=O)/C=C/c2ccc(-c3ccc([N+](=O)[O-])cc3)o2)cc1C(=O)c1ccccc1 | 100 nM | 500 nM | 47800 nM | 
29 | N[C@@H](Cc1c[nH]c2ccccc12)C(=O)Nc1ccc(NC(=O)/C=C/c2ccc(-c3ccc([N+](=O)[O-])cc3)o2)cc1C(=O)c1ccccc1 | 10000 nM | 580 nM |  | 
30 | N[C@H](Cc1ccccc1)C(=O)Nc1ccc(NC(=O)/C=C/c2ccc(-c3ccc([N+](=O)[O-])cc3)o2)cc1C(=O)c1ccccc1 | 1 nM | 116 nM | > 78000 nM | Activity (Vero [3]): Non-toxic; survival at 3.2 mg/kg/day (Mus musculus [6]): 0%; survival at 6.4 mg/kg/day (Mus musculus [7]): 80%; Activity (Vero [5]): Non-toxic
31 | O=C(/C=C/c1ccc(-c2ccc([N+](=O)[O-])cc2)o1)Nc1ccc(NC(=O)C(c2ccccc2)N2CCN(CCO)CC2)c(C(=O)c2ccccc2)c1 (configuration not stated) | 10000 nM | 430 nM | 71000 nM | 
32 | Cc1ccc(CC(=O)Nc2ccc(NC(=O)/C=C/c3ccc(-c4ccc(S(C)(=O)=O)cc4)o3)cc2C(=O)c2ccccc2)cc1 | 50000 nM | 30 nM |  | 
33 | CC(C)(C)OC(=O)NC(Cc1ccc(C(F)(F)F)cc1)C(=O)Nc1ccc(NC(=O)/C=C/c2ccc(-c3ccc([N+](=O)[O-])cc3)o2)cc1C(=O)c1ccccc1 (configuration not stated) | > 50000 nM | 285 nM |  | 
